Source: PubChem
Shown are actives, neighbours in structure and some others; about 4.5% of the full set was active somewhere.
XBP1 UPR activ: activators of adaptive arm of unfolded protein response (XBP1); AID 463104; 330,000 tested, 0.33% active; CHO-XBP1 luciferase reporter, IRE1-XBP1 UPR activation, luminescence; percent of tunicamycin response, DMSO as zero; activation, % at 20 µM;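 active = versus positive control, 20 µM dose yields 30% or more activation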;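 note: 100% = tunicamycin at 10 µg/mL and 0% = DMSO only wells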
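incubation = overnight seeding at 37 °C, 6 h compound treatment at 37 °C | assay system = CHO-XBP1 cells stably carrying IRE1-XBP1-driven luciferase reporter | input = 1000 cells per well | detection = luciferase luminescence | dosing = single point, 20 µM final compound, 1% DMSO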
PfM18AAP inh: blocks P. falciparum M18 aspartyl aminopeptidase; recombinant PfM18AAP, H-Glu-NHMec fluorogenic cleavage; inhibition, % at 7.35 µM; 290,000 tested, 1.2% active;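 active = inhibition above the campaign mean inhibition over all tested compounds plus 3 SD, cut at about 28% in these data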;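 note: 0% = plate median of test compound wells and 100% = 2 mM ZnCl2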
p97 ATPase inh: inhibitors of human p97 ATPase | 220,000 tested, 0.42% active | AID 1481 | inhibition, % at 8 µM | recombinant p97 ATPase, Kinase-Glo ATP luminescence, 3 h; in the data active = inhibition above about 15%;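 note: 0% = DMSO vehicle and 100% = wells lacking enzyme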
Target sequence (P55072 whole entry, looked up): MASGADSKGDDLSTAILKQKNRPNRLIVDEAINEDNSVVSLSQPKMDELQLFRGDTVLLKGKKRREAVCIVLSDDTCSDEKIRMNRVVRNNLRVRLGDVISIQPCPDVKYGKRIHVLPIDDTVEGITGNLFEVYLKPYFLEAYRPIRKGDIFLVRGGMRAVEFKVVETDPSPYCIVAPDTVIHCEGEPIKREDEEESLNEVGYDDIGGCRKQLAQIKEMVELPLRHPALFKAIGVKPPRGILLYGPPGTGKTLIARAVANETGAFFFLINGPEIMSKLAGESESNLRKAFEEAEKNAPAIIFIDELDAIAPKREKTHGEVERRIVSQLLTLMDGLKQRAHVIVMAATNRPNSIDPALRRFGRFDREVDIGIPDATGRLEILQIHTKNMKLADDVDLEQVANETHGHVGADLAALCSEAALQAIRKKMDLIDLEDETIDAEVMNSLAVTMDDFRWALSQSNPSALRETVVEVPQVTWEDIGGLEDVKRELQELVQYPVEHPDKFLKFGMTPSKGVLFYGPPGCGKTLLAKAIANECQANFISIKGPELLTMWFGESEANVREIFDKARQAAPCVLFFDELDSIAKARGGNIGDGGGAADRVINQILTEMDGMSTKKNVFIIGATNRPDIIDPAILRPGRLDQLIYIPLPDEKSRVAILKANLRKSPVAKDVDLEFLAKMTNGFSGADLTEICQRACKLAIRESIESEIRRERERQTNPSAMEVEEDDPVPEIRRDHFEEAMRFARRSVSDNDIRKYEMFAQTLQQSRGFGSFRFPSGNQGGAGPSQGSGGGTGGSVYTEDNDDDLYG
HCV NS3 hel inh: blocks Hepatitis C virus NS3 helicase unwinding. AID 1800. 290,000 tested, 0.56% active. inhibition, % at 10.9 µM. NS3 helicase DNA unwinding, Cy5 molecular beacon fluorescence;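 active = inhibition above the mean of all tested compounds plus 3 SD, set per campaign, cut at about 35% in these data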;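 note: 0% = DMSO wells and 100% = thioflavine S control wells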
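Assay system: hepatitis C virus NS3 helicase domain fragment enzyme. Also added: annealed dual-labelled DNA beacon duplex, ATP-started. Timing: 1 h reaction at 25 °C, ATP-initiated. Technique: Cy5 fluorescence at 0 and 60 min, beacon hairpin quenching. Evaluation: % inhibition of unwinding. Replication: one well per compound.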
CHOP inhibitor: CHOP inhibition in unfolded protein response; 220,000 tested, 3.8% active; inhibition, % at 10 µM; CHO-K1 CHOP-promoter luciferase, tunicamycin-induced, 15-18 h;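 active = compounds that reduced the stress-induced luciferase reporter signal by more than about 70% of percent inhibition, limit read from the data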;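 note: 0% = tunicamycin plus vehicle and 100% = wells without tunicamycin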
UPR CHOP act: activators of apoptotic arm of unfolded protein response (CHOP); activation, % at 10 µM; CHO-CHOP luciferase reporter, UPR activation, luminescence; percent of tunicamycin response over DMSO baseline; 330,000 tested, 0.34% active;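 active = at 10 µM dose, activation of 40% or more, normalized to positive control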;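 note: 100% = tunicamycin at 10 µg/mL and 0% = DMSO alone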
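Assay system: CHO cells with stable CHOP pathway luciferase reporter; Buffer or medium: F12 plus 10% serum; Times: 16-18 h cell attachment, then 6 h compound exposure, 37 °C; Signal: luciferase luminescence; Read-out basis: percent activation relative to tunicamycin control; Control set: tunicamycin high control, DMSO low control.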
Active calls of the source: *; x = no result given.

SMILES	XBP1 UPR activ	PfM18AAP inh	p97 ATPase inh	HCV NS3 hel inh	CHOP inhibitor	UPR CHOP act
O=C(NCc1ccco1)/C(=C\c1ccco1)NC(=O)c1ccco1	3	-1	-4	11	3	1
COc1ccc(N=Cc2cc3c(cc2O)OC(N)=C(C#N)C3c2ccccc2)cc1 (stereo unspecified)	-1	10	5	14	80*	3
O=c1ccc(/C=C/c2ccccc2)nn1Cc1ccc(F)cc1	-2	-4	-7	0	80*	0
Cc1cccc(/C=C2/SC(=O)N(Cc3ccccc3)C2=O)n1	0	7	5	-4	93*	4
COc1ccc(C(=O)c2sc3nc(-c4ccccc4)ccc3c2N)cc1	-3	7	-2	21	78*	0
CC(C)(C)CN1CCC(Oc2cccc(C(=O)NCCCOc3cccnc3)c2)CC1	-6	3	x	8	x	1
COC(=O)C1=C(C)N=C2SC(C#N)=C(N)N2C1c1ccc(OCc2ccccc2)cc1 (stereo unspecified)	3	2	-3	-6	88*	1
COc1cc2c(cc1NC(=S)Nc1cccc(C(F)(F)F)c1)oc1ccccc12	0	5	10	2	71*	1
O=C(CCSc1ccccc1)NC(=O)COC(=O)C1CCCCC1	-1	5	2	-7	70*	0
CCn1ncc(Br)c1C(=O)Nc1nccs1	-4	-7	-2	-1	77*	-2
CC(=O)CSc1nc2ccc(Nc3nc(N4CCOCC4)nc(N4CCOCC4)n3)cc2s1	2	3	1	-3	-25	1
Cc1c(C(=O)NCc2cccnc2)oc2ccc(S(=O)(=O)N3CCC4(CC3)OCCO4)cc12	-2	7	1	-2	2	2
N#CC1=C(SCC(=O)NC23CC4CC(CC(C4)C2)C3)NC(=O)C(C#N)C12CCCCC2 (stereo unspecified)	-3	0	-1	1	85*	2
O=C(c1ccccc1)C(CCC(CN1CCOCC1)C(=O)c1ccccc1)CN1CCOCC1 (stereo unspecified)	-7	-23	-7	-6	98*	28
Cc1ccc(C(=O)c2c[nH]c3c(F)cc(F)cc3c2=O)cc1	1	-2	4	-5	10	0
O=C(Cn1c(=O)sc2ccccc21)NCc1ccccn1	2	0	-1	7	75*	3
Cn1c2ccccc2c2cnn(CC(=O)Nc3ccc(F)cc3F)c(=O)c21	-3	2	-2	20	88*	1
COc1ccc2oc(CS(=O)c3ccccc3)c(C(=O)O)c2c1 (stereo unspecified)	-1	-1	x	-1	x	1
CCOC(=O)N1CCC(NC(=O)c2ccc3c(c2)sc2nc(-c4cccc(OC)c4)cn23)CC1	x	30*	-3	-8	x	x
C/C(=N\NC(=O)c1ccc([N+](=O)[O-])cc1)c1c(O)cc(C)oc1=O	3	5	3	0	6	1
N#Cc1ccc(-c2ccc(F)cc2)nc1Sc1ccc(F)cc1	2	-5	7	3	30	-1
C=CCN(c1ccc(C(=O)NCCCn2ccnc2)cc1)S(C)(=O)=O	0	5	x	-2	x	-1
COCCCC1CCN(C(=O)c2cc(COc3cc(C)ccc3C)on2)CC1	-2	-3	x	2	x	4
CC1Cc2ccccc2N1c1ncnc(N)c1[N+](=O)[O-] (stereo unspecified)	-6	-18	4	-11	72*	-4
O=C(CCn1nc(-c2ccc(Cl)cc2)ccc1=O)N1CCN(c2ccccc2)CC1	-2	5	x	11	x	0
SMILES	XBP1 UPR activ	PfM18AAP inh	p97 ATPase inh	HCV NS3 hel inh	CHOP inhibitor	UPR CHOP act
Cc1ccccc1C(=O)Nc1ccccc1N1CCCCC1	4	2	7	-10	88*	-2
COc1cc(NC(=O)c2ccco2)c(OC)cc1NC(=O)CCC(=O)Nc1cc(C)cc(C)c1	0	3	1	-8	76*	-1
O=C(Cc1ccsc1)NNC(=O)c1ccccc1Cl	-2	x	x	x	x	1
Cc1cc(C)cc(C(=O)Nc2nnc(SCC(=O)NCC3CCCO3)s2)c1 (stereo unspecified)	-5	-8	x	4	x	1
CC(=C\c1ccccc1)/C=C1/SC(=S)N(CCC(=O)Nc2ccccn2)C1=O	-3	1	5	15	9	0
C/C(CC(=O)c1ccccc1)=N\NC(=O)CC#N	-4	16	3	-1	13	-1
Cc1nc2oc3c(=O)[nH]cnc3c2c2c1COC(C)(C)C2	-4	0	1	-4	-17	-1
O=C(CCCN1C(=O)S/C(=C\c2ccccc2)C1=O)NNC(=O)c1ccccc1O	-4	5	8	0	95*	-6
CCOc1cc(NC(=S)Nc2ccc(Cl)cc2)c(OCC)cc1NC(C)=O	1	31*	-1	-2	-18	4
CCCn1c(NC(=O)c2ccc(Br)cc2)nc2ccccc21	2	6	0	12	83*	1
Cc1ccc(SCCn2nc(C(=O)O)c3ccccc3c2=O)cc1	-2	5	2	2	32	1
O=C1NC(=O)/C(=C\c2ccc(OCc3cccc([N+](=O)[O-])c3)cc2)N1	6	6	4	-2	76*	4
CCCCCOC(=O)Cn1c(=O)oc2ccccc21	-2	4	-7	8	43	1
CCOC(=O)C1=NN(c2ccccc2)C2=NC(C)=C(C(=O)OC)C(c3ccc(C)cc3)N12 (stereo unspecified)	2	-1	5	6	18	3
Clc1ccc(/C=C\c2nccc3c2[nH]c2ccccc23)cc1	x	5	2	-9	0	x
CCCCN(C(=O)NC(=O)Nc1cccc(C)c1C)S(C)(=O)=O	-2	-10	8	-4	81*	0
C(=N\N1CCN(C2c3ccccc3-c3ccccc32)CC1)/c1ccncc1	-3	-12	3	-4	83*	-2
COc1cc(NS(=O)(=O)c2ccc(C)cc2)c2ncccc2c1	-4	4	2	-1	x	111*
COc1ccccc1NC(=O)CSc1ccc(-c2ccco2)nn1	-1	-32	x	24	x	0
O=C(c1ccccc1)N1CCN(CC2CC=CCC2)CC1 (stereo unspecified)	-1	32*	-8	-10	79*	0
Cc1ccc(NC(=O)COc2cccc(-n3cnnn3)c2)cc1S(=O)(=O)N1CCOCC1	-2	x	x	x	x	-1
O=C(Nc1ccc(Cl)cn1)c1ccc(COCC(F)(F)C(F)F)o1	3	1	-2	6	96*	0
